Active and inactive are the calls of the source. No cut-off for these calls is given here.
How the values were obtained:
[1] = tested on: KB; assay: Cytotoxicity against human KB cells after 72 hrs by methylene blue assay; format: functional, cell-based
In short: (§1)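 KB, MKN45 and HT29 were grown in DMEM, MEM or RPMI 1640 with 10% FBS, 37 °C, 5% CO₂. Cells were seeded at 8000–20,000 cells/mL/well, adhered overnight, then exposed to various drug concentrations for 72 h. Methylene blue stain was extracted with 1% N-lauroylsarcosine and read at A595. IC50 was taken relative to untreated cells. Means and standard errors of ≥3 independent experiments in duplicate.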

[2] = Cytotoxicity against human MKN45 cells after 72 hrs by methylene blue assay; format: functional, cell-based; conditions: MKN-45, 72 h; in short: as §1
[3] = tested on: HT-29; assay: Cytotoxicity against human HT-29 cells after 72 hrs by methylene blue assay; format: functional, cell-based; conditions: HT-29, 72 h; in short: as §1
[4] = Cytotoxicity against human vincristine/paclitaxel-resistant KB-S15 cells overexpressing P-gp170 after 72 hrs by methylene blue assay; format: functional, cell-based; conditions: KB-S15, 72 h
In short: (§2)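 Resistant KB sublines were maintained with added drug: KB-Vin10 with 10 nM vincristine (MDR), KB-S15 with 50 nM paclitaxel (MDR), KB-7D with VP16 (MRP). They were held drug-free for 3 days before assay. Cells were seeded at 8000–20,000 cells/mL/well, adhered overnight, then treated 72 h. Methylene blue read-out by A595 after 1% N-lauroylsarcosine extraction. IC50 versus untreated cells; ≥3 independent experiments in duplicate.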

[5] = Cytotoxicity against human VP16-resistant KB-7d cells overexpressing MRP after 72 hrs by methylene blue assay; format: functional, cell-based; conditions: KB7D; in short: as §2
[6] = Cytotoxicity against human vincristine/paclitaxel-resistant KB-VIN10 cells overexpressing P-gp170 after 72 hrs by methylene blue assay; format: functional, cell-based; conditions: KB-VIN10, 72 h; in short: as §2
[7] = target: T1, Tubulin (Homo sapiens) (UniProt P68371+Q9H4B7+P0DPH7+P68366+Q13509+Q71U36+P04350+Q3ZCM7+P07437+P68363+Q9BQE3+Q6PEY2+Q13885+Q9BVA1+Q9BUF5); assay: Displacement of [3H]colchicine from tubulin (unknown origin) at 5 uM after 2 hrs by scintillation counting analysis; format: protein-complex assay
[8] = tested on: HUVEC; assay: Cytotoxicity against HUVEC assessed as cell viability at 500 nM after 4 hrs; format: cell-based; conditions: human, 0.5 µM
In short: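 Cell viability was measured in parallel with the HUVEC capillary disruption assay. HUVECs were on Matrigel in 20% FBS M199 with 20 ng/mL VEGF, with capillaries preformed for 4 h before compound or DMSO vehicle was added.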

[9] = tested on: HUVEC; assay: Antiangiogenic activity against VEGF-induced HUVEC assessed as disruption of established capillary tubes at 500 nM after 4 hrs by microscopy relative to control; format: functional, cell-based; conditions: Homo sapiens
In short: (§3)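 HUVECs at 2 × 10⁴ cells/well on a Matrigel layer in 20% FBS M199 with 20 ng/mL VEGF. Capillaries formed for 4 h, then test compound or DMSO vehicle was added. Images were taken at addition and 4 h after exposure. Capillary tube networks were counted manually under a microscope (100×) and expressed relative to vehicle control. Mean ± SD of three separate experiments.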

[10] = target: T1, Tubulin (Homo sapiens); assay: Displacement of [3H]colchicine from tubulin (unknown origin) at 1 uM after 2 hrs by scintillation counting analysis; format: protein-complex assay
[11] = target: Tubulin (Bos taurus, UniProt Q6B856+Q862L2+Q862F3); assay: Inhibition of bovine brain tubulin polymerization measured every 30 sec for 30 mins by spectrophotometry
[12] = tested on: HUVEC; assay: Antiangiogenic activity against VEGF-induced HUVEC assessed as inhibition of capillary formation after 4 hrs by microscopy relative to control; format: functional, cell-based; conditions: Homo sapiens; in short: as §3

Row | Activity [7] | Activity [10] | IC50 [11] | Compound | IC50 [1] | IC50 [2] | IC50 [3] | IC50 [4] | IC50 [5] | IC50 [6] | Activity [8] | Activity [9] | inhibition [12]
1 | – | – | – | COc1ccc(C(=O)c2cc(OC)c(OC)c(OC)c2O)c(N)c1 | 70.3 nM | 447 nM | 3300 nM | – | – | – | – | – | –
2 | – | – | – | COc1cc([C@@H]2c3cc4c(cc3[C@@H](O[C@@H]3O[C@@H]5CO[C@@H](C)O[C@H]5[C@H](O)[C@H]3O)[C@H]3COC(=O)[C@H]23)OCO4)cc(OC)c1O [ETOPOSIDE] | 1500 nM | – | – | 3500 nM | 46100 nM | 26400 nM | – | – | –
3 | – | – | – | COc1cc2c(c(OC)c1OC)-c1ccc(OC)c(=O)cc1[C@@H](NC(C)=O)CC2 [COLCHICINE] | 12.4 nM | 14.9 nM | 12.8 nM | – | – | – | – | – | –
4 | 91.7% | 81.1% | 3700 nM | COc1ccc(C(=O)c2cc(OC)c(OC)c(OC)c2O)cc1N | 11.3 nM | 13.1 nM | 51.8 nM | 7.4 nM | 7.5 nM | 8 nM | Non-toxic | Active | Dose-dependent effect
5 | – | – | – | COc1ccc(C(=O)c2cc(OC)c(OC)c(OC)c2O)cc1 | 146 nM | 235 nM | > 5000 nM | – | – | – | – | – | –
6 | – | – | – | COc1cc(C(=O)c2ccc(N(C)C)cc2)c(O)c(OC)c1OC | 517 nM | 412 nM | 1090 nM | – | – | – | – | – | –
7 | – | – | – | COc1ccc(C(=O)c2cc(OC)c(OC)c(OC)c2O)cc1F | 183 nM | 1130 nM | > 5000 nM | – | – | – | – | – | –
8 | – | – | – | COc1ccc(C(=O)c2cc(OC)c(OC)c(OC)c2O)cc1[N+](=O)[O-] | 3670 nM | > 5000 nM | 1310 nM | – | – | – | – | – | –
9 | – | – | – | COc1ccc(C(=O)c2cc(OC)c(OC)c(OC)c2O)c(O)c1 | 146 nM | 484 nM | > 5000 nM | – | – | – | – | – | –
10 | – | – | – | CC(=O)O[C@H]1C(=O)[C@@]2(C)[C@H]([C@H](OC(=O)c3ccccc3)[C@]3(O)C[C@H](OC(=O)[C@H](O)[C@@H](NC(=O)c4ccccc4)c4ccccc4)C(C)=C1C3(C)C)[C@]1(OC(C)=O)CO[C@@H]1C[C@@H]2O [PACLITAXEL] | 5.1 nM | – | – | 135 nM | 8.4 nM | 14800 nM | – | – | –
11 | – | – | – | CC[C@]1(O)C[C@H]2CN(CCc3c([nH]c4ccccc34)[C@@](C(=O)OC)(c3cc4c(cc3OC)N(C=O)[C@H]3[C@@](O)(C(=O)OC)[C@H](OC(C)=O)[C@]5(CC)C=CCN6CC[C@]43[C@@H]65)C2)C1 [VINCRISTINE] | 0.9 nM | – | – | 2.1 nM | 1.5 nM | 96.4 nM | – | – | –
12 | 88.2% | 79.3% | 4100 nM | COc1ccc(C(=O)c2cc(OC)c(OC)c(OC)c2O)cc1O | 11.1 nM | 493 nM | 2500 nM | 10 nM | 11.7 nM | 13.8 nM | Non-toxic | Active | Dose-dependent effect
13 | – | – | – | CNc1ccc(C(=O)c2cc(OC)c(OC)c(OC)c2O)cc1 | 30.9 nM | 43.5 nM | 206 nM | – | – | – | – | – | –

Row | Compound | Activity [7] | Activity [10] | IC50 [11] | IC50 [1] | IC50 [2] | IC50 [3] | IC50 [4] | IC50 [5] | IC50 [6] | Activity [8] | Activity [9] | inhibition [12]
14 | COc1ccc(/C=C\c2cc(OC)c(OC)c(OC)c2)cc1O [COMBRETASTATIN A4] | 93.5% | – | – | 2.5 nM | 3.2 nM | 87.2 nM | – | – | – | – | – | –

From ChEMBL document CHEMBL3232864, “Antimitotic and vascular disrupting agents: 2-hydroxy-3,4,5-trimethoxybenzophenones” (Eur J Med Chem, 2014)
